Compound activity: PubChem BioAssay, Broad Institute
An excerpt weighted towards active compounds, which were near 2.2% of everything screened.
FGF22 binding – binders of human FGF22 protein, primary screen, FGF22 synaptogenesis inhibitor project, biophysical, thermal shift, single point. 1.5% of 340,000 active. Fibroblast growth factor 22 (Homo sapiens), Q9HCT0. activity (Tm shift, normalised), % at 9.99 µM. recombinant FGF22 thermal shift, SYPRO orange fluorescence; percent of sucrose octasulfate shift, DMSO zero;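 active = mean Tm shift, scaled 0 neutral to 100 positive control, at about 1.3% or above, every replicate too, limit read from the data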
Target sequence (Q9HCT0 whole entry, looked up): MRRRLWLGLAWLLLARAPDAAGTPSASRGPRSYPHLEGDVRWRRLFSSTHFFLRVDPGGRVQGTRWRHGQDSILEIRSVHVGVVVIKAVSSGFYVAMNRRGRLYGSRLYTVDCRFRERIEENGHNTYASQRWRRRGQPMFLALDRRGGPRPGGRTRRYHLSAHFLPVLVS
FN deposit inh – inhibitors of fibronectin matrix deposition, primary screen, AH1F cells, Alexa488-fibronectin fluorescence, plate reader. AID 743247, 2014. 0.086% of 350,000 active. inhibition, % at 12.6 µM. AH1F fibroblasts, overnight;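 active = mean inhibition across replicates of 30% or more, regardless of how many single replicates reach that level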
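Material: AH1F fibroblast monolayer depositing Alexa488-labelled fibronectin into matrix | Input: 10000 AH1F cells/well | Medium: DMEM plus 2% serum, read in PBS | Reagent: Alexa488-fibronectin, 24 nM final in well | Compound dosing: One dose per compound, pinned | Schedule: 1 h adhesion, overnight exposure | Measured by: Fluorescence at 485 nm excitation, 525 nm emission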
ERAP1 inh – human ERAP1 aminopeptidase inhibitors, primary screen, biochemical, single point, plate reader; inhibition, % at 10.7 µM; Endoplasmic reticulum aminopeptidase 1 (Homo sapiens), Q9NZ08; recombinant ERAP1, Leu-AMC fluorescence, 60 min; AID 652197, 2013; 0.15% of 340,000 active;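 active = mean replicate inhibition of at least 30%, or all replicates individually reaching that 30% level; inactive = mean below 30% and not every replicate reaching it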
SIRT5 block – SIRT5 desuccinylase inhibitors, primary screen, biochemical, fluorescence imaging, single point, set 5; NAD-dependent protein deacylase sirtuin-5, mitochondrial (Homo sapiens), Q9NXA8; Purified SirT5, succinyl-peptide AMC, trypsin-coupled fluorescence; inhibition, % at 15 µM; 1.1% of 330,000 active; in the data active = inhibition above about 15%
Target sequence (Q9NXA8 whole entry, looked up): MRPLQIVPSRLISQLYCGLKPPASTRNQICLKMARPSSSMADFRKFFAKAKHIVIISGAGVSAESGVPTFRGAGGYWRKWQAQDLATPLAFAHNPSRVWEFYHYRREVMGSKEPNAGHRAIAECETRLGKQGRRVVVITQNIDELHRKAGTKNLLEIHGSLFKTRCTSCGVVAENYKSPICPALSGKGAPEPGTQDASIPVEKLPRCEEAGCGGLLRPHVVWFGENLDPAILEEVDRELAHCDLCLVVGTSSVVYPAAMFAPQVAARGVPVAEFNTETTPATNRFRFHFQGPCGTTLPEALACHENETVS
PGC1a acetyl inh – inhibitors of PGC1a acetylation signal, primary screen, cell-based, U2OS, AlphaScreen, inhibitor mode; AlphaScreen anti-acetyl-lysine; with virally co-expressed GCN5 acetyltransferase; AID 651687, 2012; 0.17% of 350,000 active; inhibition, % at 15.6 µM;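 active = every replicate shows inhibition of at least 40%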
Large screens that a line does not name were inactive.

O=C(Cc1ccc(Cl)cc1Cl)Nc1cccc(S(=O)(=O)Nc2ccccc2F)c1	SIRT5 block 30
COc1ccc(C2C3(C#N)C(N)=NC(OC)(OC)C23C#N)cc1 (stereo not given)	SIRT5 block 18 (no result: PGC1a acetyl inh)
Cc1cccc(-c2ccc([C@H]3[C@@H](CO)N4CCCCN(S(=O)(=O)c5ccccc5F)C[C@@H]34)cc2)c1	none (no result: FGF22 binding, ERAP1 inh, SIRT5 block)
Cc1ccccc1C(=O)N/N=C/c1ccccn1	none
CCC[n+]1c(C)sc2c(OC)ccc(OC)c21	FGF22 binding 43, ERAP1 inh 52
O=C(C[C@H]1C[C@@H]2c3cc(NS(=O)(=O)c4ccc(F)cc4)ccc3O[C@@H]2[C@@H](CO)O1)NCc1ccc(Oc2ccccc2)cc1	SIRT5 block 15 (no result: FN deposit inh)
COc1ccc(C(C)=O)cc1CSc1nnc(Nc2c(C)cccc2C)s1	SIRT5 block 21 (no result: PGC1a acetyl inh)
Cc1ccc(NC2=NCC(=O)N2C2CCCC2)cc1	FGF22 binding 43 (no result: PGC1a acetyl inh)
CC(=O)NC(c1cccc(F)c1)c1nc(-c2cccc(C(=O)O)c2)cs1 (stereo not given)	none
CCCN1C[C@@H](C)[C@H](OC)CN(C)C(=O)c2cc(NC(=O)c3ccc(F)cc3)ccc2OC[C@@H]1C	none
COc1ccc(NC(=O)Nc2ccc3c(c2)CC(=O)N([C@@H](C)CO)C[C@@H](C)[C@H](CN(C)Cc2ccc(C(=O)O)cc2)O3)cc1	none (no result: FN deposit inh)
Cc1cc(N2C(=O)C(O)=C(C(=O)c3cc4ccccc4o3)C2c2ccc(Br)cc2)no1 (stereo not given)	SIRT5 block 25 (no result: PGC1a acetyl inh)
O=C(Nc1ccc(Cl)c([N+](=O)[O-])c1)c1ccco1	none
Cc1coc2c(C)c3oc(=O)c(CCC(=O)N[C@@H](C)C(=O)N[C@@H](Cc4ccccc4)C(=O)O)c(C)c3cc12	SIRT5 block 26 (no result: FN deposit inh)
O=C(O)c1ccc(OCC(O)Cn2c3ccccc3c3ccccc32)cc1 (stereo not given)	SIRT5 block 24
N/C(=N\OC(=O)C1CCCCC1)c1ccc(Br)cc1	none (no result: PGC1a acetyl inh)
CC(C)NC(=O)Nc1ccc2c(c1)CC(=O)N([C@@H](C)CO)C[C@H](C)[C@@H](CN(C)Cc1ccc(Oc3ccccc3)cc1)O2	none (no result: FN deposit inh)
C[C@@H]1CN([C@@H](C)CO)C(=O)c2cccc(NC(=O)Nc3ccccc3)c2O[C@H]1CN(C)Cc1ccc(Oc2ccccc2)cc1	none (no result: FN deposit inh)
C[C@@H]1CN([C@H](C)CO)C(=O)Cc2cc(NC(=O)Nc3ccc(C(F)(F)F)cc3)ccc2O[C@@H]1CN(C)S(=O)(=O)c1cn(C)cn1	none
CO[C@@H]1CN(C)C(=O)c2cc(NS(=O)(=O)CC(F)(F)F)ccc2OC[C@@H](C)N(CCC(F)(F)F)C[C@H]1C	none
O=C(O)c1cccc(Cn2c(Cl)c(/C=N/NC(=O)c3cc4ccccc4cc3O)sc2=O)c1	SIRT5 block 23.6 (no result: ERAP1 inh)
C[C@@H]1CN([C@@H](C)CO)C(=O)c2ccccc2-c2ccccc2CO[C@@H]1CN(C)Cc1cccc2c1OCCCO2	none (no result: FGF22 binding, ERAP1 inh, SIRT5 block)
COc1ccc(NC(=O)Nc2cnccn2)cc1	none
COc1ccc2cc3cc(C(=O)NCCCN4CCc5ccccc5C4)sc3nc2c1	SIRT5 block 19 (no result: PGC1a acetyl inh)
COc1ccc(S(=O)(=O)Nc2ccc3c(c2)C(=O)N([C@H](C)CO)C[C@@H](C)[C@@H](CN(C)Cc2ccc(Cl)c(Cl)c2)O3)cc1	SIRT5 block 19.1 (no result: FN deposit inh)
Cc1cccc(COCC(Cc2ccccc2)N2CCN(C(=O)c3cccc(Cl)c3)CCC2=O)c1 (stereo not given)	none (no result: ERAP1 inh, SIRT5 block, PGC1a acetyl inh)
O=C(c1ccncc1)N1N=C(C2CC2)CC1(O)C(F)(F)F (stereo not given)	none
O=C(C[C@H]1C=C[C@H](NC(=O)c2ccccc2)[C@@H](CO)O1)Nc1ccc(-c2ccccc2)cc1	none
O=C(O)c1cccc(-n2cccc2/C=C2\NC(=O)N(Cc3ccc(F)cc3)C2=O)c1	SIRT5 block 16
